Hits are enriched below; roughly 1.7% of the tested compounds scored in any of these assays.
Scp1 inh = Scp-1 phosphatase inhibitors, primary screen, biochemical, colorimetric, uHTS | Carboxy-terminal domain RNA polymerase II polypeptide A small phosphatase 1 (Homo … | Recombinant Scp1, phosphopeptide, malachite green phosphate absorbance | inhibition, % at 20 µM | 340,000 compounds, 0.88% hits | AID 493091, 2011;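 active = inhibition above about 50% at 20 µM, limit read from the data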;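 also: plate controls were DMSO wells with enzyme for no effect and wells lacking enzyme for full effect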
Target sequence (Q9GZU7 76-261 limits assumed): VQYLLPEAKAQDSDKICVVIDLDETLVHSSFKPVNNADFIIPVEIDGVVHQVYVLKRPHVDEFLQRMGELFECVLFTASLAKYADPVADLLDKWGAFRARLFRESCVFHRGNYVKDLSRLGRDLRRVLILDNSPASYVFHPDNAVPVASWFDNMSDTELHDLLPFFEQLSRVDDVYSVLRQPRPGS
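Test system: SCP-1 phosphatase catalytic domain, residues 76-261; measured by: colorimetric phosphate reagent with accelerator and stabiliser, absorbance at 630 nm; timing: enzyme reaction 45 min at room temperature, colour 5 min, stabilisation 30 min; also added: Phosphorylated 17-residue peptide substrate; compound dosing: one concentration, 20 µM, with 1.0% DMSO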
DNMT1 inh = human DNMT1 methyltransferase inhibitors, primary screen, biochemical, molecular beacon, fluorescence, HinP1I cleavage, uHTS. DNA (cytosine-5)-methyltransferase 1 (Homo sapiens), P26358. inhibition (reported as % activation of signal), % at 10 µM. 360,000 compounds, 0.83% hits; in the data active = inhibition above about 50%
LMPTP block = LMPTP phosphatase inhibitors, primary screen, biochemical, fluorescence intensity, uHTS. Low molecular weight phosphotyrosine protein phosphatase (Homo sapiens), P24666. recombinant LMPTP-A, OMFP fluorogenic substrate. inhibition, % at 20 µM. 360,000 compounds, 0.22% hits;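 active = compounds that cut the enzyme signal by at least half of the control window in the single-dose screen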;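 also: plate controls were DMSO wells with enzyme plus substrate for no effect and substrate without enzyme for full effect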
Target sequence (P24666 whole entry, looked up): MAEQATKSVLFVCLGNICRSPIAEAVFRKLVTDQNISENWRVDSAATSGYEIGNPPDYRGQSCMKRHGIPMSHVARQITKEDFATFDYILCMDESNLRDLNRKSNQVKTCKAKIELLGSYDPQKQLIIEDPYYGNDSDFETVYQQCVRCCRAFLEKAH
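test system = LMPTP-A | amount = 0.625 nM LMPTP-A final | reagent = fluorogenic phosphatase substrate OMFP at 400 µM final | incubation = 50 min at room temperature | benchmarks = no-enzyme low control, uninhibited high control | medium = Bis-Tris pH 6.0, DTT, detergent | signal = fluorescence intensity of OMFP turnover product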
STEP block = STEP phosphatase inhibitors, primary screen, biochemical, fluorescence intensity, uHTS; Tyrosine-protein phosphatase non-receptor type 5 (Homo sapiens), P54829; recombinant STEP, OMFP fluorogenic substrate; inhibition, % at 20 µM; 360,000 compounds, 0.25% hits;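 active = inhibition at 20 µM, scaled per plate between control wells, above about 37%, limit read from the data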;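 also: 0% = DMSO with enzyme and substrate and 100% = substrate only without enzyme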
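medium = Bis-Tris buffer pH 6.0, 2.5 mM DTT, 0.005% Tween 20 | test system = STEP (striatal-enriched tyrosine phosphatase) enzyme, cell-free | measure = normalized % inhibition | compound dosing = 20 µM, 1% DMSO | also added = 25 µM OMFP | schedule = reaction 20 min, ambient temperature | measured by = fluorescence read at 480 nm ex / 540 nm em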
SUMO1-SIM PPI = modulators of SUMO1 protein-protein interactions, primary screen, biochemical, uHTS. Small ubiquitin-related modifier 1 (Homo sapiens), P63165. SUMO1 binding to a labelled peptide, TR-FRET, 1 h. inhibition, % at 20 µM. 360,000 compounds, 0.33% hits. AID 602429, 2012; in the data active = inhibition above about 37%
Target sequence (P63165 whole entry, looked up): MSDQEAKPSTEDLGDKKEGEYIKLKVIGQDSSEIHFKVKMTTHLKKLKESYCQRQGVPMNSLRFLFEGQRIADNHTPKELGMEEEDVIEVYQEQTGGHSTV
Scp-1 conf = Scp-1 phosphatase inhibitors, retest, confirmation, biochemical, colorimetric, single concentration. recombinant SCP-1 catalytic domain, phosphate release, malachite green absorbance. inhibition, % at 20 µM. 2,500 compounds, 61% hits. shares compounds with Scp1 inh;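 also: plate controls were DMSO with enzyme for no effect and buffer wells lacking enzyme for full effect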
Scp-1 MG ctr = colorimetric readout interference by compounds, confirmation, artefact control for Scp-1 inhibitor project, biochemical, single concentration | shares compounds with Scp1 inh | 2,500 tested, under 10 active | Colorimetric interference counterscreen, malachite green absorbance 630 nm | AID 540313, 2011 | apparent inhibition (interference), % at 20 µM;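 also: compounds added after enzyme reaction finished so only phosphate colour detection is probed; plate controls were DMSO wells with completed Scp-1 reaction for no effect and substrate wells lacking enzyme for full effect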
Scp1 DSF = Scp-1 binding by thermal shift, confirmation, orthogonal assay for Scp-1 inhibitor project, biophysical, differential scanning fluorimetry; shares compounds with Scp1 inh; Recombinant SCP1, Sypro Orange thermal shift Tm; thermal shift relative to vanadate control, % at 40 µM; 1,500 compounds, 25% hits;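 active = substances whose mean melting-temperature shift, as a percentage of the reference inhibitor's shift, reaches about 5.3%, limit read from the data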;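 also: 0% = Tm of DMSO wells and 100% = Tm with sodium orthovanadate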
DNMT1 inh conf = DNMT1 methyltransferase inhibitor retest, confirmation, biochemical, molecular beacon, fluorescence, single concentration; shares compounds with DNMT1 inh; DNMT1 molecular beacon HinP1I cleavage; inhibition, % at 10 µM; 2,300 compounds, 8% hits; AID 602385, 2012;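 active = average inhibition of at least 30% in the single-concentration confirmation test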
Beacon interf = beacon fluorescence artifact counter-screen; shares compounds with DNMT1 inh; DNMT1 molecular beacon spectral interference counterscreen, fluorescence 485/520; activation (fluorescence interference), % at 10 µM; 2,300 compounds, 1% hits;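 active = activation of at least 30% at 10 µM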;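 also: DNMT1 catalytic domain with a HinP1I cleavage step and a FAM/dabcyl DNA beacon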
* hit, by the source's call; / = no result shown.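 The calls were made as follows, unless noted: active = inhibition of at least 30% at 20 µM; inactive = the rest.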

SMILES	Scp1 inh	DNMT1 inh	LMPTP block	STEP block	SUMO1-SIM PPI	Scp-1 conf	Scp-1 MG ctr	Scp1 DSF	DNMT1 inh conf	Beacon interf
OCC[C@H]1C[C@@H](O)[C@H](O)[C@]2(CCCCO2)O1	2	11	-1	0	3	/	/	/	/	/
O=C1C2C(C(=O)N1/N=C/c1cc([N+](=O)[O-])c(O)cc1O)C1C=CC2C12CC2 (centres undefined)	64*	83*	17	12	12	64*	-3	5.9*	7	-1
O=C(NC(Cc1ccc(O)cc1)C(=O)N=Nc1c(O)[nH]c2ccccc12)c1ccccc1 (centres undefined)	7	1	-1	0	-29	/	/	/	/	/
O=C(Cn1nnc(-c2ccccc2)n1)NNC(=O)c1ccccc1	0	3	-1	0	1	/	/	/	/	/
Cc1ccc(OCC(=O)Nc2nnc(S(=O)(=O)N3CCCCC3)s2)cc1	71*	89*	31	3	43*	57*	-20	5.7*	13	0
COc1ccc(-c2ccc(C(=O)NCc3cccs3)c3occc23)c(C)c1	/	5	6	-1	2	/	/	/	/	/
Cc1ccccc1OCC(=O)Nc1ccccc1N1CCC(C)CC1	0	4	4	4	13	/	/	/	/	/
COc1ccc(C(=O)NCC(=O)Nc2ccc(-c3ccccc3)cc2)cc1	95*	53*	23	12	4	84*	-8	-20	1	-4
Cn1cccc1CC(=O)N/N=C/c1cc([N+](=O)[O-])ccc1Cl	-5	1	2	1	-12	/	/	/	/	/
Cc1c(Cl)cnn1CC(=O)NC1C(=O)N2C(C(=O)O)=C(CSc3nnnn3C)CSC12 (centres undefined)	47	12	0	8	6	/	/	/	/	/
CCOC1=C2[C@@H](CN(S(=O)(=O)c3ccc(C)cc3)[C@H]2c2ccccc2)[C@H]2C(=O)N(Cc3ccccc3)C(=O)[C@H]2C1	/	-12	1	4	0	/	/	/	/	/
O=C(Nc1sc2c(c1C(=O)O)CCC2)c1ccccc1	58*	82*	9	23	10	54*	-15	6.6*	0	7
COc1ccc([N+](=O)[O-])cc1NC(=O)CCS(=O)(=O)c1ccc(Br)cc1	95*	79*	0	8	2	62*	-18	-4	1	2
CCOc1cc(/C=N/Nc2ccccc2Cl)ccc1OCC(=O)O	54*	58*	1	14	24	16	-12	/	4	5
Clc1ccc(-c2ccc(-c3nn4c(-c5ccco5)nnc4s3)o2)cc1	77*	78*	26	5	30	50*	-11	-1	2	-1
COC(=O)c1ccc(N2NC(=O)/C(=C/c3ccc(-c4ccc(Cl)c(C(=O)O)c4)o3)C2=O)cc1	76*	79*	33	30	23	75*	-8	14*	9	8
Cc1c(C(=O)O)cccc1-c1ccc(/C=N/n2cnnc2)o1	67*	58*	1	27	-6	37*	-15	-18	7	0
CC(C)(C)C(=O)c1c(N)[nH]c(C(=O)c2ccccc2)c1-c1ccc(C(F)(F)F)cc1	/	/	0	/	4	/	/	/	/	/
COc1ccc(NC(=O)CN2C(=O)NC3(CCCC3)C2=O)cc1Cl	-2	-3	0	-1	0	/	/	/	/	/
C=CCn1c(O)c(N=NC(=O)CNC(=O)/C=C/c2ccco2)c2ccccc21	90*	93*	21	12	-6	48*	-17	5	11	2
COc1ccc(NC(=O)c2ccc(Cl)nc2)cc1S(=O)(=O)N1CCOCC1	-2	6	-1	-3	1	/	/	/	/	/
COc1cccc(C(=O)Nc2ccc3c(c2)C(=O)c2ccccc2C3=O)c1	75*	74*	33	60*	4	64*	-10	5.4*	8	-1
O=c1c2c(nc3cc(-c4ccccc4Cl)[nH]n13)CCS2	64*	77*	33	5	12	12	-9	/	1	2
O=C(NNC(=O)c1cccs1)c1ccc(Cl)c(S(=O)(=O)N2CCCC2)c1	-1	-5	-1	-2	5	/	/	/	/	/
O=C(O)c1cccc(-n2cccc2/C=N/O)c1	77*	105*	5	11	-1	65*	-8	-13	3	1
SMILES	Scp1 inh	DNMT1 inh	LMPTP block	STEP block	SUMO1-SIM PPI	Scp-1 conf	Scp-1 MG ctr	Scp1 DSF	DNMT1 inh conf	Beacon interf
O=C(Nc1cccc(C(F)(F)F)c1)C1=CC=CN2CCS(=O)(=O)N=C12	-12	1	-1	4	-11	/	/	/	/	/
N#CC(C#N)=Cc1cccn1-c1ccc(C(=O)O)cc1	70*	101*	7	24	-6	61*	-13	1	21	-1
Cc1ccc(CNC(=O)c2ccc(-n3cccc3)cc2)cc1	55*	95*	12	4	4	64*	-7	-2	13	5
CSCC[C@H](NS(=O)(=O)c1ccc(C(C)=O)cc1)c1nnc2ccccn12	61*	55*	3	55*	0	64*	-4	-13	6	0
N=C(N)c1ccc(Cl)cc1	1	-1	-1	-2	2	/	/	/	/	/
COc1ccc2cc3c(N)nn(C(=O)c4ccc(Cl)c([N+](=O)[O-])c4)c3nc2c1	94*	83*	65*	89*	0	74*	-17	8.2*	9	-8
COc1ccc(C=O)cc1CSc1ccccn1	-11	-4	-1	0	5	/	/	/	/	/

Source: PubChem
